The values below come from ChEMBL document CHEMBL4130432, “Lipid Peroxidation and Cyclooxygenase Enzyme Inhibitory Compounds from Prangos haussknechtii” (J Nat Prod, 2017).

Assay [1] can be described thus: Antioxidant activity assessed as inhibition of ferrous chloride-induced lipid peroxidation in […] labelled SLPC large unilamellar vesicle measured over 21 mins by fluorescence assay. Format: functional. The essentials: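 Vesicle model: large unilamellar vesicles carrying the fluorescent probe 3-[p-(6-phenyl)-1,3,5-hexatrienyl]phenylpropionic acid. Lipid peroxidation was followed by the emitted fluorescence on a fluorometer. Values are 50% inhibitory concentrations, expressed as mean ± SEM (n = 2).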

Assay [2] in a line: Antioxidant activity assessed as redox reaction between compound and MTT in DMSO measured after 6 hrs. Format: functional. The essentials:
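Reduction of MTT to formazan was read on a microplate reader. Results are reported as 50% inhibitory concentrations, mean ± SEM (n = 2).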

The target in assay [3] is T1, Prostaglandin G/H synthase 2 (Homo sapiens, UniProt P35354).
T1 sequence (P35354 whole entry): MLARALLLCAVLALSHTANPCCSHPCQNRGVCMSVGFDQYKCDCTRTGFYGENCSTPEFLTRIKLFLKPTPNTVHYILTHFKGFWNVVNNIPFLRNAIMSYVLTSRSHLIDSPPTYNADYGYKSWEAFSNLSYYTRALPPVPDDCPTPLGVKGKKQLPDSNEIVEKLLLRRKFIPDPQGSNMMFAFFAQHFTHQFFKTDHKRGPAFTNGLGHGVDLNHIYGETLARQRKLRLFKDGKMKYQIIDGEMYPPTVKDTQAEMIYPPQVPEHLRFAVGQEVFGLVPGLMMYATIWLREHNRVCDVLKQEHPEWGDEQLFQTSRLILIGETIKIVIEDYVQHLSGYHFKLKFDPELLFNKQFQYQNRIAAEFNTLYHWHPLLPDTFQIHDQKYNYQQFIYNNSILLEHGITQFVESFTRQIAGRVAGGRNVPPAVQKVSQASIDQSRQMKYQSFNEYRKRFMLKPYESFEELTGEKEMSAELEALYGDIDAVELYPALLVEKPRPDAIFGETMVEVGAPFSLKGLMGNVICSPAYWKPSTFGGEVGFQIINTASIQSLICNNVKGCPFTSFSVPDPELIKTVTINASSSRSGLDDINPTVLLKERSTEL
As to the kind of experiment: Inhibition of human COX2 expressed in insect cells using arachidonic acid as substrate pretreated for 3 mins followed by substrate addition measured immediately. Format: cell-based.

The target in assay [4] is T2, Prostaglandin G/H synthase 1 (Ovis aries, UniProt P05979).
T2 sequence (P05979 whole entry): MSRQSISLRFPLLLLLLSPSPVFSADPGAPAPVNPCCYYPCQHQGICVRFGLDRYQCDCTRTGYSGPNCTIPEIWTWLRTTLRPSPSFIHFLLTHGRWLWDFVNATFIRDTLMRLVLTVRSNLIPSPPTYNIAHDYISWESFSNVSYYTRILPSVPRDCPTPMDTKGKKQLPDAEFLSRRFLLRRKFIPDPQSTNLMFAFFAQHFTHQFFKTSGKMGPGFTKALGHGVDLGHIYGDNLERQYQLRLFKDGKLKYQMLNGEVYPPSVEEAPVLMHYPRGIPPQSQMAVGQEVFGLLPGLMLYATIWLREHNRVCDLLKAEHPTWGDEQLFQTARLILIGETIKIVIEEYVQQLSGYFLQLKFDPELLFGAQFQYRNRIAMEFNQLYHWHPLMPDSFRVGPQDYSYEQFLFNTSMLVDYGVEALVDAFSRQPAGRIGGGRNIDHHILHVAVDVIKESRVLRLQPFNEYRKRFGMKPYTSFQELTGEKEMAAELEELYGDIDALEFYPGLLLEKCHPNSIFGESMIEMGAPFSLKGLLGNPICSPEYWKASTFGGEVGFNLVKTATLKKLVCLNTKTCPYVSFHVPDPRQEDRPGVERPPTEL
Nature of the assay: Inhibition of ovine COX1 using arachidonic acid as substrate pretreated for 3 mins followed by substrate addition measured immediately. An outline of the steps: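 COX-1 enzyme was prepared in-house from ram seminal vesicles. Activity was monitored in a micro oxygen chamber using an oxygen electrode attached to a biological oxygen monitor.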

One may read the IC50 as the concentration needed to halve the response being measured. For `Cc1cc(C(C)(C)C)c(O)c(C(C)(C)C)c1` [BUTYLATED HYDROXYTOLUENE], the IC50 in assay [1] was found to be 6.9 µM.
Take `COc1ccc2ccc(=O)oc2c1C/C=C(\C)COC(=O)C=C(C)C`: the IC50 in assay [2] was 122 µM; in assay [3] (read-out: IC50), 45.3 µM; in assay [4] (read-out: IC50), 36.8 µM; in assay [1], 62.6 µM.
As to `CC1(C)O[C@H]1COc1c2ccoc2cc2oc(=O)ccc12` [OXYPEUCEDANIN], the IC50 in assay [1] is 74.8 µM.
As to `CCC(C)C(C(=O)O)N(C(=O)C(N)CC(C)C)C(C(=O)O)C(C)CC` (centres undefined), the IC50 in assay [2] is 48.6 µM; in assay [3] (read-out: IC50), 34.6 µM; in assay [4], “Not Active”; in assay [1], 43 µM.
As for `COc1ccc2ccc(=O)oc2c1C/C=C(\C)COC(=O)CC(C)C`, the IC50 in assay [2] was determined as 128 µM; in assay [3] (read-out: IC50) it was 56.4 µM; in assay [4] (read-out: IC50), 47.7 µM; in assay [1], 86.1 µM.
For `CC(C)(C)c1cc(O)ccc1O` [E319], the IC50 in assay [2] worked out at 150 µM; in assay [1], 10 µM.
In the case of `O=C1O[C@H]([C@@H](O)CO)C(O)=C1O` [ASCORBIC ACID], the IC50 in assay [2] amounted to 142 µM.
In the case of `CC(=O)Oc1ccccc1C(=O)O` [ASPIRIN], the IC50 result in assay [3] was “Not Active”.
For the molecule `O=C(O)C(O)Cc1ccccc1` (centres undefined), the 50% inhibitory concentration (IC50) in assay [1] worked out at 161 µM.
Turning to `CC(=O)OC1C2OC(CC(C)=CC2=O)C1(O)C=C(C)C` (centres undefined), the IC50 in assay [2] is 67.1 µM; in assay [3], “Not Active”; in assay [4], “Not Active”; in assay [1], 114 µM.
`COc1ccc2cc([C@H](C)C(=O)O)ccc2c1` [NAPROXEN]: the IC50 in assay [3] (read-out: IC50) turned out to be 52.2 µM.
For the molecule `O=C(O)CC(O)C(=O)O` (centres undefined) [MALIC ACID], in assay [1], the IC50 was 97.7 µM.
On to `COc1ccc2ccc(=O)oc2c1CC=C(C)C` [OSTHOLE], for which the IC50 worked out at 81.1 µM in assay [3] (read-out: IC50), 52.5 µM in assay [4] (read-out: IC50) and 120 µM in assay [1].
For `CC(C)=CCOc1c2ccoc2cc2oc(=O)ccc12` [ISOIMPERATORIN], the IC50 in assay [1] came to 63.7 µM.
